This note sets out measurements from ChEMBL document CHEMBL3244304, “Correlation of biological activity and high-pressure liquid chromatographic retention index for a series of propranolol, barbiturate, and anthranilic acid analogues” (J Med Chem, 1979).

A short description of data set [1]: Retention index of the compound by HPLC method. Format: physicochemical.
Data set [2] is described as follows: Octanol-buffer partition coefficient, log P of the compound at pH 8.0 by ultraviolet spectroscopy. Format: physicochemical. The gist of the method:
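Drug distributed between an octanol phase and an aqueous buffer at pH 8.0, the same way as the pH 7.0 phosphate-buffer method. Drug in each phase quantified by ultraviolet spectroscopy, and the log of the octanol/buffer distribution ratio was reported.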

Data set [3] in a line: Octanol-water partition coefficient, log P of nonionized form of compound. Format: physicochemical.
For data set [4], the species on record is Oryctolagus cuniculus. Description: Hypnotic activity in rabbit. Format: functional. The gist of the method:
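Rabbits; value expressed as negative log of the minimum effective dose (mol/kg).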

Data set [5] is described as follows: Inhibition of Arbacia egg cell division. Format: functional. The gist of the method:
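Arbacia egg cell division; value expressed as negative log of the molar drug concentration needed to reduce cell division 50%.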

In data set [1], `O=C(O)c1ccccc1NS(=O)(=O)c1ccccc1` registered a Retention_index of 530. In addition, the logD in data set [2] is -0.46.
On to `CCC1(CC)C(=O)NC(=O)N(C)C1=O` [METHARBITAL], for which the Retention_index in data set [1] is 532. For the same compound, the logP in data set [3] was 1.21.
On the same counts, the results for `CCCC(C)C1(CC)C(=O)NC(=S)NC1=O` (centres undefined) [THIOPENTAL] are 732 and 3.
Turning to `CCC(C)C1(CC)C(=O)NC(=O)NC1=O` (centres undefined) [BUTABARBITAL], the Retention_index in data set [1] was found to be 600. For the same compound, the logP in data set [3] worked out at 1.45. In data set [4], this compound showed a pMED of 3.63.
Consider `O=C(O)c1ccccc1NS(=O)(=O)c1ccc(Br)cc1`, for which the Retention_index in data set [1] is recorded as 678. Moreover, the logD in data set [2] is 0.83.
Turning to `CCC1(C2=CCCCC2)C(=O)NC(=O)NC1=O` [CYCLOBARBITAL], the Retention_index in data set [1] amounted to 604. Also, the log partition coefficient (logP) in data set [3] was determined as 1.86.
In turn, `O=C(O)c1ccccc1NS(=O)(=O)c1ccc(Cl)cc1` yielded a Retention_index in data set [1] of 656. The compound also returned a logD in data set [2] of 0.54.
Consider `C=CCC1(C(C)C#CCC)C(=O)N=C(O)N(C)C1=O` (centres undefined) [METHOHEXITAL], for which the Retention_index in data set [1] was 776. The compound also came in with a logP in data set [3] of 2.19.
On the same counts, the results for `CN1C(=O)NC(=O)C(C)(C2=CCCCC2)C1=O` (centres undefined) [HEXOBARBITAL] are 648 and 1.92.
On the same counts, the results for `C=CCC1(CC(C)C)C(=O)NC(=O)NC1=O` [BUTALBITAL] are 616 and 1.45.
With `C=CCC1(C(C)CCC)C(=O)N=C(S)NC1=O` (centres undefined) [THIAMYLAL], the Retention_index in data set [1] was determined as 760. The compound further had a logP in data set [3] of 3.2.
In data set [1], `CCC1(CCC(C)C)C(=O)NC(=O)NC1=O` [AMOBARBITAL] came in with a Retention_index of 681. This compound yielded a logP in data set [3] of 1.95.
In turn, `CCCCC1(CC)C(=O)NC(=O)NC1=O` [BUTETHAL] had a Retention_index in data set [1] of 610. In data set [3], this compound showed a log partition coefficient (logP) of 1.65. This compound showed a pMED in data set [4] of 3.72. The compound further came in with a pED50 in data set [5] of 2.4.
As for `C=CCC1(C(C)C)C(=O)NC(=O)NC1=O` [APROBARBITAL], the Retention_index in data set [1] worked out at 552. In addition, the logP in data set [3] came to 1.15. This compound had a pMED in data set [4] of 3.6.
For the compound `CCCC(C)C1(CC)C(=O)NC(=O)NC1=O` (centres undefined) [PENTOBARBITAL], the Retention_index in data set [1] stood at 686. The logP in data set [3] worked out at 1.95.
`O=C(O)c1ccccc1NS(=O)(=O)c1ccc(F)cc1` gave a Retention_index in data set [1] of 565. In data set [2], this compound displayed a logD of 0.03.
Take `O=C1CC(=O)NC(=O)N1` [BARBITURIC ACID]: the Retention_index in data set [1] is on record as 53. The logP in data set [3] is -1.35.
Turning to `Cc1ccc(S(=O)(=O)Nc2ccccc2C(=O)O)cc1`, in data set [1], the Retention_index amounted to 606. The compound also had a logD in data set [2] of 0.05.
Consider `CCC1(c2ccccc2)C(=O)NC(=O)NC1=O` [PHENOBARBITAL], for which, in data set [1], the Retention_index came to 523.
Consider `CCC1(CC)C(=O)NC(=O)NC1=O` [BARBITAL], for which the Retention_index in data set [1] was found to be 423. Further, in data set [3], the logP was determined as 0.65. In data set [4], this compound displayed a pMED of 3.09.
The compound `C=CCC1(C(C)CCC)C(=O)NC(=O)NC1=O` (centres undefined) [SECOBARBITAL] came in with a Retention_index in data set [1] of 728. In data set [3], this compound yielded a logP of 2.15. In addition, the pMED in data set [4] amounted to 4.2.
As to `O=C(O)c1ccccc1NS(=O)(=O)c1ccc([N+](=O)[O-])cc1`, the Retention_index in data set [1] is given as 586. The same compound displayed a logD in data set [2] of -0.03.

A word on the logD: it is lipophilicity at a set pH, counting ionised and neutral species. Low readings indicate lower lipophilicity, high ones higher lipophilicity. In general, logP refers to a log measure of how a compound divides between an organic and an aqueous phase.
